Assay results from article PMC7670640 (Pharmacology Research & Perspectives, 2020).

Assays:
[1] = Multiple ascending dose part; assay type: in vivo, human
Method in brief: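 Healthy men, double-blind, randomized 6 active:2 placebo per cohort. Oral test compound or placebo once daily for 14 days, each dose after a moderate-fat meal (~600 calories, ~30% from fat). An expansion cohort (24 planned) assessed GI tolerability. Monitoring covered AEs, physical exams, vital signs, ECGs, clinical labs, suicidal risk, and GI and hepatobiliary abnormalities. AEs were MedDRA 21.0-coded and summarized descriptively.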

[2] = Relative bioavailability study: safety and tolerability; assay type: in vivo, human
[3] = Single ascending dose part; assay type: in vivo, human; conditions: for AUC / Cmax / Tmax / half-life: human, plasma, oral
Method in brief: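 Healthy men received a single oral dose of test compound after a moderate-fat meal (~600 calories, ~30% from fat). Plasma was taken from ~2 mL whole blood and assayed by HPLC-MS/MS. Cmax, tmax, AUC0-∞, AUC0-24 and terminal half-life came from standard noncompartmental analysis. Dose proportionality was assessed with a power model and ANOVA.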

HIV‐1 subtypes = assay: Inhibition across HIV‐1 subtypes; conditions: background statement, no reference given
[4] = 50 mg once daily for 14 days (N = 6)
[5] = 100 mg once daily for 14 days (N = 6)
[6] = 200 mg once daily for 14 days (N = 25; cohort 5 and expansion cohort)
[7] = 320 mg once daily for 14 days (N = 7)
[8] = Part 2, across 58 participants (GSK3640254 n = 44 or placebo n = 14)

Structure (SMILES): C=C(C)[C@@H]1CC[C@]2(NCCN3CCS(=O)(=O)CC3)CC[C@]3(C)[C@H](CC[C@@H]4[C@@]5(C)CC=C(C6=CC[C@@](CF)(C(=O)O)CC6)C(C)(C)[C@@H]5CC[C@]43C)[C@@H]12 [GSK3640254]
- Adverse event: Abdominal distension [1, 4]: 0 n (%)
- Adverse event: Abdominal pain [1, 4]: 1 (17) n (%)
- Adverse event: Abnormal dreams [1, 4]: 0 n (%)
- Adverse event: Agitation [1, 4]: 0 n (%)
- Adverse event: Any event [1, 4]: 4 (67) n (%)
- Adverse event: Arthropod bite [1, 4]: 0 n (%)
- Adverse event: Back pain [1, 4]: 0 n (%)
- Adverse event: Catheter‐site bruise [1, 4]: 0 n (%)
- Adverse event: Catheter‐site pain [1, 4]: 0 n (%)
- Adverse event: Constipation [1, 4]: 0 n (%)
- Adverse event: Contact dermatitis [1, 4]: 1 (17) n (%)
- Adverse event: Contusion [1, 4]: 1 (17) n (%)
- Adverse event: Disturbance in attention [1, 4]: 0 n (%)
- Adverse event: Dizziness [1, 4]: 1 (17) n (%)
- Adverse event: Dry skin [1, 4]: 0 n (%)
- Adverse event: Fatigue [1, 4]: 2 (33) n (%)
- Adverse event: Gastrointestinal disorders [1, 4]: 2 (33) n (%)
- Adverse event: Headache [1, 4]: 3 (50) n (%)
- Adverse event: Lethargy [1, 4]: 0 n (%)
- Adverse event: Musculoskeletal stiffness [1, 4]: 1 (17) n (%)
- Adverse event: Nausea [1, 4]: 0 n (%)
- Adverse event: Oropharyngeal pain [1, 4]: 0 n (%)
- Adverse event: Rash [1, 4]: 0 n (%)
- Adverse event: Somnolence [1, 4]: 1 (17) n (%)
- Adverse event: Vessel puncture site bruise [1, 4]: 0 n (%)
- Adverse event: Abdominal distension [1, 5]: 0 n (%)
- Adverse event: Abdominal pain [1, 5]: 0 n (%)
- Adverse event: Abnormal dreams [1, 5]: 0 n (%)
- Adverse event: Agitation [1, 5]: 1 (17) n (%)
- Adverse event: Any event [1, 5]: 5 (83) n (%)
- Adverse event: Arthropod bite [1, 5]: 0 n (%)
- Adverse event: Back pain [1, 5]: 1 (17) n (%)
- Adverse event: Catheter‐site bruise [1, 5]: 1 (17) n (%)
- Adverse event: Catheter‐site pain [1, 5]: 0 n (%)
- Adverse event: Constipation [1, 5]: 0 n (%)
- Adverse event: Contact dermatitis [1, 5]: 0 n (%)
- Adverse event: Contusion [1, 5]: 1 (17) n (%)
- Adverse event: Disturbance in attention [1, 5]: 0 n (%)
- Adverse event: Dizziness [1, 5]: 2 (33) n (%)
- Adverse event: Dry skin [1, 5]: 0 n (%)
- Adverse event: Fatigue [1, 5]: 1 (17) n (%)
- Adverse event: Gastrointestinal disorders [1, 5]: 0 n (%)
- Adverse event: Headache [1, 5]: 1 (17) n (%)
- Adverse event: Lethargy [1, 5]: 0 n (%)
- Adverse event: Musculoskeletal stiffness [1, 5]: 0 n (%)
- Adverse event: Nausea [1, 5]: 0 n (%)
- Adverse event: Oropharyngeal pain [1, 5]: 0 n (%)
- Adverse event: Rash [1, 5]: 0 n (%)
- Adverse event: Somnolence [1, 5]: 0 n (%)
- Adverse event: Vessel puncture site bruise [1, 5]: 0 n (%)
- Adverse event: Abdominal distension [1, 6]: 1 (4) n (%)
- Adverse event: Abdominal pain [1, 6]: 1 (4) n (%)
- Adverse event: Abnormal dreams [1, 6]: 2 (8) n (%)
- Adverse event: Agitation [1, 6]: 1 (4) n (%)
- Adverse event: Any event [1, 6]: 19 (76) n (%)
- Adverse event: Arthropod bite [1, 6]: 0 n (%)
- Adverse event: Back pain [1, 6]: 2 (8) n (%)
- Adverse event: Catheter‐site bruise [1, 6]: 1 (4) n (%)
- Adverse event: Catheter‐site pain [1, 6]: 0 n (%)
- Adverse event: Constipation [1, 6]: 2 (8) n (%)
- Adverse event: Contact dermatitis [1, 6]: 7 (28) n (%)
- Adverse event: Contusion [1, 6]: 3 (12) n (%)
- Adverse event: Disturbance in attention [1, 6]: 1 (4) n (%)
- Adverse event: Dizziness [1, 6]: 2 (8) n (%)
- Adverse event: Dry skin [1, 6]: 0 n (%)
- Adverse event: Fatigue [1, 6]: 1 (4) n (%)
- Adverse event: Gastrointestinal disorders [1, 6]: 6 (24) n (%)
- Adverse event: Headache [1, 6]: 3 (12) n (%)
- Adverse event: Lethargy [1, 6]: 1 (4) n (%)
- Adverse event: Musculoskeletal stiffness [1, 6]: 1 (4) n (%)
- Adverse event: Nausea [1, 6]: 1 (4) n (%)
- Adverse event: Oropharyngeal pain [1, 6]: 1 (4) n (%)
- Adverse event: Rash [1, 6]: 1 (4) n (%)
- Adverse event: Somnolence [1, 6]: 0 n (%)
- Adverse event: Vessel puncture site bruise [1, 6]: 1 (4) n (%)
- Adverse event: Abdominal distension [1, 7]: 0 n (%)
- Adverse event: Abdominal pain [1, 7]: 0 n (%)
- Adverse event: Abnormal dreams [1, 7]: 0 n (%)
- Adverse event: Agitation [1, 7]: 0 n (%)
- Adverse event: Any event [1, 7]: 6 (86) n (%)
- Adverse event: Arthropod bite [1, 7]: 2 (29) n (%)
- Adverse event: Back pain [1, 7]: 0 n (%)
- Adverse event: Catheter‐site bruise [1, 7]: 0 n (%)
- Adverse event: Catheter‐site pain [1, 7]: 1 (14) n (%)
- Adverse event: Constipation [1, 7]: 0 n (%)
- Adverse event: Contact dermatitis [1, 7]: 0 n (%)
- Adverse event: Contusion [1, 7]: 0 n (%)
- Adverse event: Disturbance in attention [1, 7]: 0 n (%)
- Adverse event: Dizziness [1, 7]: 1 (14) n (%)
- Adverse event: Dry skin [1, 7]: 1 (14) n (%)
- Adverse event: Fatigue [1, 7]: 0 n (%)
- Adverse event: Gastrointestinal disorders [1, 7]: 2 (29) n (%)
- Adverse event: Headache [1, 7]: 2 (29) n (%)
- Adverse event: Lethargy [1, 7]: 1 (14) n (%)
- Adverse event: Musculoskeletal stiffness [1, 7]: 0 n (%)
- Adverse event: Nausea [1, 7]: 1 (14) n (%)
- Adverse event: Oropharyngeal pain [1, 7]: 1 (14) n (%)
- Adverse event: Rash [1, 7]: 0 n (%)
- Adverse event: Somnolence [1, 7]: 1 (14) n (%)
- Adverse event: Vessel puncture site bruise [1, 7]: 0 n (%)
- participants reporting palpitations ([1]; Part 2, 200‐mg + expansion cohort, one participant, mild, unrelated to study drug): 2%
- most common AEs: contact dermatitis [1, 8]: 13.8%
- most common AEs: dizziness [1, 8]: 12.1%
- most common AEs: headache [1, 8]: 25.9%
- participants discontinued because of grade 1 maculopapular rash ([1]; expansion cohort, one participant): 2%
- changes in laboratory values, vital signs, or ECG parameters ([2]; in vivo): No clinically significant changes in laboratory values, vital signs, or ECG parameters
- participants reporting at least one AE ([2]; of the 14 total participants, all mild): 50%
- dose‐proportionality of Cmax and AUC ([3]; 1‐ to 700‐mg single dose range): approximately dose‐proportional increase in exposure
- AUC ([3]; 1 mg): 57 ng·h/mL
- Cmax ([3]; 1 mg): 5 ng/mL
- Tmax ([3]; 1 mg, tmax, median (range), single dose 1 mg, N = 6): 3.5 h
- AUC ([3]; 3 mg): 329 ng·h/mL
- Cmax ([3]; 3 mg): 14 ng/mL
- half-life ([3]; 3 mg, t1/2, geometric mean (%CVb), single dose 3 mg, N = 6): 20.5 h
- Tmax ([3]; 3 mg, tmax, median (range), single dose 3 mg, N = 6): 4.5 h
- AUC ([3]; 10 mg): 1230 ng·h/mL
- Cmax ([3]; 10 mg): 47 ng/mL
- Tmax ([3]; 10 mg, tmax, median (range), single dose 10 mg, N = 6): 3.5 h
- AUC ([3]; 30 mg): 2990 ng·h/mL
- Cmax ([3]; 30 mg): 130 ng/mL
- Tmax ([3]; 30 mg, tmax, median (range), single dose 30 mg, N = 6): 4 h
- AUC ([3]; 100 mg): 8540 ng·h/mL
- Cmax ([3]; 100 mg): 372 ng/mL
- Tmax ([3]; 100 mg, tmax, median (range), single dose 100 mg, N = 6): 3.8 h
- AUC ([3]; 200 mg): 15000 ng·h/mL
- Cmax ([3]; 200 mg): 579 ng/mL
- Tmax ([3]; 200 mg, tmax, median (range), single dose 200 mg, N = 6): 3 h
- AUC ([3]; 400 mg): 43000 ng·h/mL
- Cmax ([3]; 400 mg): 1880 ng/mL
- Tmax ([3]; 400 mg, tmax, median (range), single dose 400 mg, N = 6): 3.3 h
- AUC ([3]; 700 mg): 39700 ng·h/mL
- Cmax ([3]; 700 mg): 1720 ng/mL
- Tmax ([3]; 700 mg, tmax, median (range), single dose 700 mg, N = 6): 3.3 h
- half-life ([3]; estimated half‐life, single‐ and multiple‐dose administration after a moderate‐calorie and ‐fat breakfast): 21.2 to 28.4 h
- half-life ([3]; half‐life, abstract summary of the FTIH study): ~24 h
- half-life ([3]; mean half‐life, 10‐ to 700‐mg single doses): ~24 h
- Tmax ([3]; median tmax, after administration, range across doses): 3 to 4.5 h
- change in exposure from 400 to 700 mg ([3]; single dose): no increase in exposure from 400 to 700 mg
- time detectable in plasma ([3]; single dose 1 and 3 mg): up to 48 hours
- time detectable in plasma ([3]; single dose 10‐700 mg): up to 96 hours
- inhibition across HIV‐1 subtypes (HIV‐1 subtypes): broad‐spectrum inhibition across various HIV‐1 subtypes
